# Results of several laboratories.
# Lines come from different studies, so protocols differ.
# Read-out: cell growth or viability
SMILES,cell line,method,time,IC50 [µM]
Cc1ccc2nc(Cl)c(C=C3C(=O)Nc4ccccc43)cc2c1,CHO,MTT,72 h,80
COc1cc(C(=O)Nc2cc(OC)c3ccccc3n2)nc(C(=O)Nc2cc(OC)c3ccccc3n2)c1,HT-1080,ATP luminescence,72 h,> 40
CCN(CC)CCNC(=O)c1c(C)[nH]c(/C=C2\C(=O)Nc3ccc(F)cc32)c1C,IEC-6,,72 h,3.06
Oc1ccccc1CN=CCNc1ccnc2cc(Cl)ccc12,CHO,MTT,,> 300
COc1c(C)c(OS(=O)(=O)c2ccc3ccccc3c2)c(C)c(OS(=O)(=O)c2ccc3ccccc3c2)c1C(=O)/C=C/c1ccccc1,SH-SY5Y,SRB,72 h,> 50
Cc1cc(C)cc(COc2cc3c(cc2OCc2cc(C)cc(C)c2)[C@H]2C[C@](O)(Cc4cn(Cc5ccncc5)nn4)C[C@H](C)N2CC3)c1,GES1,MTT,48 h,2.55
CCN1CCN(c2ccc(Nc3cc(N(C)C(=O)Nc4c(Cl)c(OC)cc(OC)c4Cl)ncn3)cc2)CC1,NCI-H716,ATP luminescence,96 h,0.00576
NCCOc1cc(NC(=O)c2cc(OCc3ccc(F)cc3)cc(C(=O)Nc3cc(OCCN)c4ccccc4n3)n2)nc2ccccc12,HT-1080,ATP luminescence,72 h,1.6
COc1cc(OC)c(/C=C/S(=O)(=O)Nc2ccc(OC)c(N)c2)c(OC)c1,NCI-H187,trypan blue,96 h,0.004
CC(C)/N=C1\c2cc(C(N)=O)nc3c(N)c(Cl)c(N)c(c23)N1C,HCC4017,,,0.48
Cc1cc(C)cc(COc2cc3c(cc2OCc2cc(C)cc(C)c2)[C@H]2C[C@](O)(Cc4cn(Cc5ccc(-c6ccccc6)cc5)nn4)C[C@H](C)N2CC3)c1,GES1,MTT,48 h,2.22
C[C@H](NC(=O)c1cccc2ccccc12)C(=O)Nc1ccccc1Oc1ccccc1,SH-SY5Y,,,4
O=C1Nc2ccccc2C1=Cc1cc2ccccc2nc1Cl,CHO,MTT,72 h,> 100
CN1C(=O)c2cc(C(N)=O)nc3c(N)c(Cl)c(N)c1c23,HCC4017,,,15.9
NCCOc1cc(C(=O)Nc2cc(OCCN3CCCC3)c3ccccc3n2)nc(C(=O)Nc2cc(OCCN3CCCC3)c3ccccc3n2)c1,HT-1080,ATP luminescence,72 h,0.2
CC(C)C[C@H](NC(=O)[C@H](Cc1ccccc1)NC(=O)c1cnccn1)B(O)O,MM.1R,ATP luminescence,48 h,0.0089
O=C(O)c1ccc(NC(=O)c2cc3cc(Cl)ccc3[nH]2)cc1,T24,MTT,,15
CC(=O)O[C@H]1C(=O)[C@@]2(C)[C@H]([C@H](OC(=O)c3ccccc3)[C@]3(O)C[C@H](OC(=O)[C@H](O)[C@@H](NC(=O)c4ccccc4)c4ccccc4)C(C)=C1C3(C)C)[C@]1(OC(C)=O)CO[C@@H]1C[C@@H]2O,HCC1937,ATP luminescence,72 h,> 2.5
COc1cc(C(=O)Nc2cc(OCCN3CCCC3)c3ccccc3n2)nc(C(=O)Nc2cc(OCCN3CCCC3)c3ccccc3n2)c1,HT-1080,ATP luminescence,72 h,1.5
Clc1ccc2c(NCCNCc3ccccn3)ccnc2c1,CHO,MTT,,144
CCCCN(Cc1ccc(C(=O)NO)cc1)C(=O)Nc1ccccc1,SUP-B15,ATP luminescence,72 h,8.66
CCN1C(=O)N(c2c(F)c(OC)cc(OC)c2F)Cc2cnc3[nH]c(CN4CCOCC4)cc3c21,SNU-16,ATP luminescence,96 h,0.00338
C#CCOc1cc(C(=O)Nc2cc(OCCN)c3ccccc3n2)nc(C(=O)Nc2cc(OCCN)c3ccccc3n2)c1,HT-1080,ATP luminescence,72 h,4.7
COc1cc(Nc2nccc(-c3cnn4nc(OC)ccc34)n2)cc(C(F)(F)F)c1,A 172,ATP luminescence,,0.43
O=C(NCc1ccc(CO)cc1)c1c[nH]c2ccc(Cl)cc12,T24,MTT,,17
C=C(C)C(=O)Nc1ccc(-c2c(-c3ccc(Oc4nccc(C)n4)c(F)c3)c3c(N)ncnc3n2C)cc1,SNU-16,ATP luminescence,96 h,0.00325
NCCCOc1cc(NC(=O)c2cc(OCCN)cc(C(=O)Nc3cc(OCCCN)c4ccccc4n3)n2)nc2ccccc12,HT-1080,ATP luminescence,72 h,6.8
COc1cccc2c1C(=O)c1c(O)c3c(c(O)c1C2=O)C[C@@](O)(C(=O)CO)C[C@@H]3O[C@H]1C[C@H](N)[C@H](O)[C@H](C)O1,BHK,SRB,48 h,36.4
CN(C)CCCOc1cc(NC(=O)c2cc(Cl)cc(C(=O)Nc3cc(OCCCN(C)C)c4ccccc4n3)n2)nc2ccccc12,HT-1080,ATP luminescence,72 h,1.8
O=[N+]([O-])c1ccc(NC(=S)NN=Cc2ccccn2)cc1,BHK,SRB,48 h,54.8
CC(C)C[C@H](NC(=O)[C@H](Cc1ccccc1)NC(=O)c1cnccn1)B(O)O,HT-1080,ATP luminescence,,0.013
O=C(Nc1cc(OCCN2CCCC2)c2ccccc2n1)c1cc(OCc2ccc(F)cc2)cc(C(=O)Nc2cc(OCCN3CCCC3)c3ccccc3n2)n1,HT-1080,ATP luminescence,72 h,8.5
